TRPC4 potent: allosteric potentiators of mouse TRPC4 channel. Q9QUQ5. HEK293 TRPC4beta/mu-opioid, DAMGO EC20, Fluo-4 Ca2+ flux; active compounds read high. B-score at 10 µM. 310,000 tested, 0.42% active;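 active means B-score of calcium response area above 5 SD of library B-scores, with initial fluorescence ratio within 5 SD of library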;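 further: B-score of integrated fluorescence ratio over time as area under calcium response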
Target sequence (Q9QUQ5 whole entry, looked up): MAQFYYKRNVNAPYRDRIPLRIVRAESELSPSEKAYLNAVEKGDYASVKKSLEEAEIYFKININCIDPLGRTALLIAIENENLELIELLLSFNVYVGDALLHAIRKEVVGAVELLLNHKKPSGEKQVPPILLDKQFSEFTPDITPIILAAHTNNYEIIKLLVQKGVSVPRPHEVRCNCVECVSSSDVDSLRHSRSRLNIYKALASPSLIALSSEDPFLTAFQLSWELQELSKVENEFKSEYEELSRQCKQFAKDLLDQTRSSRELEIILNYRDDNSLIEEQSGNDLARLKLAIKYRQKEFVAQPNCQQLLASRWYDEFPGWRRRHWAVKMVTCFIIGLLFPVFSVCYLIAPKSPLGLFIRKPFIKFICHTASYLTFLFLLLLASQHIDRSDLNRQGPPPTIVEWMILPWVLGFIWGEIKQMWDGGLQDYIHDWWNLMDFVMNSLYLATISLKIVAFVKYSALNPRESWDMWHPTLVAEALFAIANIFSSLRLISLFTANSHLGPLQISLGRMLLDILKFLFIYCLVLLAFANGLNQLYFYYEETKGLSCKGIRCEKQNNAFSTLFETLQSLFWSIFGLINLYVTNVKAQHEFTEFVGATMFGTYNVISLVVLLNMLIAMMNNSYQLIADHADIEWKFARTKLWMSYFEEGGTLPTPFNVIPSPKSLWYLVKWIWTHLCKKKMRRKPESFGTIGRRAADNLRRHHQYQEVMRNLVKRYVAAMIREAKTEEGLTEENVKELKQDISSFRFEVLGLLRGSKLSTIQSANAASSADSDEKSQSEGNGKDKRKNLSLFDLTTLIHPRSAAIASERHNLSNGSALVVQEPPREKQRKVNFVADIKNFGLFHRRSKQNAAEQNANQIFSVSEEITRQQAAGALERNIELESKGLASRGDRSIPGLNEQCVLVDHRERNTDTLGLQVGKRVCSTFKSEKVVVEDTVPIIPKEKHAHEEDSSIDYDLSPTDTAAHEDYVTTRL
TRPC6 act: mouse TRPC6 channel activation; 310,000 tested, 0.13% active; B-score at 10 µM; HEK293-TRPC6 membrane potential dye fluorescence; active compounds read high; Q61143;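 active means B-score of the integrated fluorescence ratio above library mean plus 3 SD, and starting fluorescence ratio within library mean plus 5 SD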;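 further: higher score means more depolarization so channel activation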
TRPC4 agonist: opens the mouse TRPC4 cation channel; HEK293 TRPC4beta/mu-opioid, Fluo4 calcium fluorescence; active compounds read high; Q9QUQ5; AID 2237; B-score at 10 µM; 310,000 tested, 0.49% active;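 active means B-score above 5 SD of library B-scores, and initial fluorescence ratio not above library mean plus 5 SD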;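 further: positive B-score marks a calcium rise read as TRPC4 activation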
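System: HEK293 cells stably co-expressing mouse TRPC4beta and mu-opioid receptor; Schedule: Fluo4 dye loading 45 min at room temperature, 110 s recording; Detection: Fluo4 fluorescence, kinetic; Evaluation: B-scored integrated calcium fluorescence ratio; Controls: buffer (low) and maximal DAMGO (high).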
TRPC6 inh: mouse TRPC6 channel inhibition; Q61143; HEK293-TRPC6, membrane potential dye, ACh-evoked depolarization; active compounds read low; B-score at 10 µM; 310,000 tested, 1.1% active;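 active means B-score under library mean minus 3 SD, initial fluorescence not abnormally high, positive integrated signal ratio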;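 further: B-score derived from integrated fluorescence ratio over the kinetic read; more negative B-score means stronger inhibition of depolarization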
TRPC4 inh: TRPC4 (mouse) channel inhibition | Q9QUQ5 | HEK293 TRPC4beta/mu-opioid, DAMGO-evoked Fluo4 calcium flux; active compounds read low | B-score at 10 µM | 300,000 tested, 0.39% active | AID 2247;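 active means B-score over 3 SD under the library average, no early fluorescence shift, positive overall ratio signal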
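test system = HEK293 cells with stable TRPC4beta plus mu-opioid receptor expression | detection = Fluo4 Ca2+ flux fluorescence | read-out = integrated fluorescence ratio relative to baseline, converted to per-well B score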
Kir21 block: Kir2.1 (mouse) channel inhibition; 310,000 tested, 0.85% active; AID 1672; P35561; HEK293-Kir2.1, FluxOR thallium flux fluorescence; active compounds read low; B-score at 10 µM;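 active means fluorescence ratio B-score at or below minus 3 SD of library scores, with starting-brightness B-score within 2 SD, cut at about -4.2 in these data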;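 further: channel flux triggered by added potassium and thallium sulfate stimulus; B-score of peak minus minimum fluorescence over baseline after thallium stimulus; more negative B-score means stronger Kir2.1 block with less thallium influx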
TRPC4 sel inh 2: mouse TRPC4 off-target activity of TRPC6 inhibitors, second screen | shares compounds with TRPC6 inh | HEK293 TRPC4/MOR, membrane potential dye fluorescence; channel activated by saturating DAMGO dose | inhibition, % at 10 µM | 920 tested, 42% active;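 active means compounds whose fluorescence signal differed from control wells by over 3 SD, either direction, in both duplicate plates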
TRPC4 spec: mouse TRPC4 off-target activity of TRPC6 inhibitors; shares compounds with TRPC6 inh; HEK293 TRPC4/mu-opioid, membrane potential fluorescence; activity change, negative = inhibition, % at 10 µM; 920 tested, 61% active; AID 2777;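 active means rise or fall in signal beyond 3 SD of buffer-only wells in both replicate plates, either sign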;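 further: integrated kinetic ratio of fluorescence range over baseline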
HEK293 MPD ctr 2-1: parental HEK293 nonspecific activity of TRPC6 inhibitors, second screen. shares compounds with TRPC6 inh. parental HEK293 membrane potential dye fluorescence; maximal acetylcholine challenge after compound addition. AID 2779. 920 tested, 31% active. signal change vs control, % at 10 µM;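 active means membrane potential signal moving either way by over 3 SD of the maximum-effect control, in both duplicate plates, meaning non-specific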
HEK293 MPD ctr-1: parental HEK293 nonspecific activity of TRPC6 inhibitors | membrane potential signal change, % at 10 µM | 920 tested, 60% active | parental HEK293 membrane potential dye fluorescence | shares compounds with TRPC6 inh;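 active means membrane potential signal shifting up or down by more than 3 SD of buffer-only wells, on both duplicate plates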
HEK293 MPD ctr-2: counter-screen for TRPC6 modulators: effect in parental HEK293 cells; shares compounds with TRPC6 inh; membrane potential dye fluorescence; membrane potential signal change, % at 10 µM; 2,400 tested, 51% active;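 active means membrane potential signal moves up or down beyond 5 SD from buffer-only wells, on both duplicate plates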
HEK293 MPD ctr 2-2: parental HEK293 nonspecific activity of TRPC6 modulators, second screen | inhibition, % at 10 µM | 2,400 tested, 14% active | shares compounds with TRPC6 inh | membrane potential dye fluorescence; after compound, maximal acetylcholine stimulation;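 active means membrane potential signal drops by more than 5 SD from the mean control signal, in both duplicate plates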;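 further: plate controls were acetylcholine ECmax control wells for no effect and buffer only wells for full effect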
TRPC4/MOR mod: mouse TRPC4 off-target activity of TRPC6 modulators; shares compounds with TRPC6 inh; HEK293 TRPC4/mu-opioid, membrane potential fluorescence; percent change from control (negative = decrease, positive = increase), % at 10 µM; 2,400 tested, 69% active;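 active means membrane potential signal moved up or down beyond 5 SD of buffer control wells, in both duplicate plates, actives on both sides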;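 further: plate controls were assay buffer wells for no effect and DAMGO maximal-effect wells for full effect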
TRPC4 ctr inh 2: mouse TRPC4 off-target activity of TRPC6 modulators, second screen; shares compounds with TRPC6 inh; HEK293 TRPC4/mu-opioid, membrane potential dye fluorescence; stimulated with maximal-effect DAMGO; inhibition, % at 10 µM; 2,400 tested, 55% active; AID 488928;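 active means drop in membrane potential signal beyond 5 SD of the control wells in both duplicate plates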;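 further: TRPC4 counter screen for TRPC6 hits run under conditions tuned for TRPC6 not TRPC4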
TRPC6 block conf: mouse TRPC6 inhibitor confirmation; shares compounds with TRPC6 inh; HEK293-TRPC6, membrane potential dye, ACh-evoked depolarization; inhibition, % at 10 µM; 3,300 tested, 43% active;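 active means fluorescence ratio falls more than 5 SD below the full-stimulation control mean, in both duplicate runs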;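 further: integrated fluorescence ratio of peak minus minimum over baseline after agonist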
TRPC6 act conf: mouse TRPC6 activator confirmation; shares compounds with TRPC6 inh; HEK293-TRPC6 membrane potential dye fluorescence, FDSS; activation, % at 10 µM; 2,800 tested, 11% active;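 active means ratio signal rise beyond 5 SD above unstimulated control wells' mean, seen in both duplicate runs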;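 further: plate controls were buffer EC0 wells for no effect and acetylcholine ECmax response for full effect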
The depositor's hits bear a star; i = inactive; nt = no result given; ! = not confirmed by another sample. Hits are enriched below; roughly 2.9% of the tested compounds scored in any of these assays.

SMILES	TRPC4 potent	TRPC6 act	TRPC4 agonist	TRPC6 inh	TRPC4 inh	Kir21 block	HEK293 MPD ctr-2	HEK293 MPD ctr 2-2	TRPC4/MOR mod	TRPC4 ctr inh 2	TRPC6 block conf	TRPC6 act conf	others
O=C(c1ccc(=O)[nH]c1)N(Cc1ccco1)C1(C(=O)NC2CCCC2)CCCCC1	i	i	i	i	i	1.5	nt	nt	nt	nt	nt	nt
COc1ccc(CN2CCNC(=O)C2CC(=O)NC2CCC2)c(OC)c1 (centres undefined)	i	i	i	i	i	3.1	nt	nt	nt	nt	nt	nt
CN(C)c1cc[n+](CC[n+]2ccc(N(C)C)cc2)cc1	i	i	i	-5.5*	i	-0.2	-234%*	i	-42%*	40%*	52%*	i
Cc1c(O)c(CN2CCCCC2)cc2c3c(c(=O)oc12)CCC3	i	i	i	-10*	i	-0.65	-243%*	i	-39%*	i	44%*	i
O=S(=O)(Nc1nc(SCc2ccc(Cl)cc2)n[nH]1)c1ccccc1	i	i	i	i	i	-4	nt	nt	nt	nt	nt	nt
Cc1cccc(CCNC(=O)COc2cc(=O)n(C)c3ccccc23)c1	i	i	i	i	i	-1.6	nt	nt	nt	nt	nt	nt
COc1ccc(C(=O)Nc2ccc(N3CCOCC3)cc2)cc1S(=O)(=O)NC1CCCC1	i	i	i	i	i	0.53	nt	nt	nt	nt	nt	nt
CCOC(=O)N1CCN(C(=O)CN(c2cc(Cl)ccc2OC)S(=O)(=O)c2ccccc2)CC1	i	i	i	-7.9*	i	-0.94	nt	nt	nt	nt	i	i	TRPC4 sel inh 2=i;TRPC4 spec=7.5%*;HEK293 MPD ctr 2-1=i;HEK293 MPD ctr-1=3.1%*
CCCn1nc(C(=O)OCn2nnc3ccccc3c2=O)c2ccccc2c1=O	i	i	i	i	i	-1.2	nt	nt	nt	nt	nt	nt
Clc1nc(Nc2ccc(N3CCOCC3)cc2)c2ccccc2n1	i	i	i	i	i	-0.48	nt	nt	nt	nt	nt	nt
Cc1ccccc1C(=O)c1cccn1CC(=O)NCc1ccccc1	i	i	i	i	i	-0.69	nt	nt	nt	nt	nt	nt
Clc1ccc(NNc2ccnc3cc(Cl)ccc23)cc1	i	i	i	i	i	-1.3	nt	nt	nt	nt	nt	nt
Cc1ccc(NC(=O)CSCC(=O)Nc2ccc(N3CCOCC3)c(Cl)c2)cc1	i	i	i	-5.7*	i	0.65	i	i	i	i	i	i
Clc1ccc(C2NCCc3sccc32)cc1 (centres undefined)	i	i	i	-5.9*	i	-0.96	i	i	15%*	71%*	i	i
CN(C)S(=O)(=O)c1ccc(NC(=O)CN2C(=O)NC3(CCCC3)C2=O)cc1	i	i	i	i	i	-0.34	nt	nt	nt	nt	nt	nt
CCc1cc(=O)oc2c(C)c(OCC(=O)NC3CC(C)(C)NC(C)(C)C3)ccc12	i	i	i	-5.7*	i	-2.4	-150%*	i	-31%*	36%*	38%*	i
CC(C)n1c(SCC(N)=O)nc2c1c(=O)n(C)c(=O)n2C	i	i	i	i	i	-0.04	nt	nt	nt	nt	nt	nt
CN(C)CCN(C(=O)c1ccc2ccccc2c1)c1nc2cc3c(cc2s1)OCCO3	i	i	i	i	i	2	nt	nt	nt	nt	nt	nt
CN(C)CCn1c(=N)n(CC(O)c2ccc(Cl)c(Cl)c2)c2ccccc21 (centres undefined)	i	i	i	-5.3*	i	-6.9*	i	i	58%*	78%*	i	i
CC1(C)Cc2nc3oc4c(=O)n(CC(=O)Nc5ccc(Cl)cc5)cnc4c3cc2CO1	i	i	i	-8.3*	i	-0.08	nt	nt	nt	nt	i	i	TRPC4 sel inh 2=i;TRPC4 spec=i;HEK293 MPD ctr 2-1=i;HEK293 MPD ctr-1=i
O=C(NC1CCCCC1NC(=O)c1cccs1)c1cccs1 (centres undefined)	i	i	i	i	i	0.55	nt	nt	nt	nt	nt	nt
O=C(Nc1nc(=S)ss1)c1ccc(Cl)cc1Cl	i	i	i	-7.1*	i	-2.7	i	i	i	i	i	i
C#CCn1cccc(C(=O)Nc2ccc(OC)cc2)c1=O	i	i	i	i	i	-0.43	nt	nt	nt	nt	nt	nt
COC(=O)CN1C(=O)S/C(=C/c2ccc(N3CCCCC3)o2)C1=O	i	13*	i	i	i	-2.5	162%*	i	90%*	i	i	35%*
Cc1cc(OCC(=O)O/N=C(\N)Cc2cccs2)ccc1Br	i	i	i	-9.8*	i	0.02	nt	nt	nt	nt	i	i	TRPC4 sel inh 2=i;TRPC4 spec=i;HEK293 MPD ctr 2-1=i;HEK293 MPD ctr-1=i
CN(C(=O)COC(=O)c1ccc(Cl)cc1N)C1CCS(=O)(=O)C1 (centres undefined)	i	i	i	i	i	0.83	nt	nt	nt	nt	nt	nt
c1ccc(C[C@H]2CNCCN2CCCCC2CCCCC2)cc1	i	i	i	-6*	i	-3.3	i	i	i	48%*	i	i
